# From article PMC7077758 (The Journal of organic chemistry, 2019)
# Assay: Thiol reactivity assay
# Format: physicochemical
# Details: room temperature, 1H NMR
# Procedure, shortened: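 Dehydroamino-acid peptide (typically 0.010–0.015 mmol) in DMSO-d6 with 1,3,5-trimethoxybenzene as internal standard, treated with 2 equiv cysteamine added from a freshly prepared 0.5 M stock in DMSO-d6. 1H NMR spectra were recorded over time, and loss of starting peptide was quantified from diagnostic signals against the internal standard. Peptides unreactive at room temperature were heated stepwise to 60, 80 and 100 °C.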
structure (smiles),measurement,value
C=C1CCOC1=O [α-methylene-γ-butyrolactone],time to complete consumption of the electrophile by cysteamine,≤ 5 min
